Measured values taken from publication PMC4387373 (Infectious Disease Reports, 2015).
Read-outs that look alike come from different tables or passages of the source.

Experiments:
[1] = assay type: in vivo, human; conditions: for concentration at 2 h / concentration at 4 h / concentration at 6 h / concentration at 8 h: human, plasma, oral; for Cthrough (through concentration): patient on sildenafil 40 mg tid, bosentan 125 mg bid, ritonavir-boosted PI
[2] = Clinical course of the patient: hemodynamics, functional class, tolerability; assay type: in vivo, human
[3] = cited from earlier work
[4] = cited from earlier work; remark: listed apart in the source
[5] = cited from earlier work; remark: listed apart in the source
phosphodiesterase = conditions: same phosphodiesterase specificity as sildenafil; cited from earlier work
[6] = Plasma concentrations of protease inhibitors; assay type: in vivo, human; conditions: for concentration at 2 h / concentration at 4 h / concentration at 6 h / concentration at 8 h: human, plasma, oral; for Plasma concentration, t0: t0, 8 a.m., before intake of antiretroviral dose, fosamprenavir 700 mg bid
Outline: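 Heparinized venous blood was drawn before the morning antiretroviral dose (T0) and at 2, 4, 6 and 8 h after it. Plasma was separated by centrifugation and stored at −80 °C. PI levels were measured by a validated HPLC method.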

[7] = coadministered with lopinavir/ritonavir

SMILES: CCCc1nn(C)c2c(=O)[nH]c(-c3cc(S(=O)(=O)N4CCN(C)CC4)ccc3OCC)nc12 [sildenafil]
- Plasma concentration versus the therapeutic range ([1]; coadministration of sildenafil and ritonavir-boosted PI): above the therapeutic range
- concentration at 2 h [1]: 925 ng/mL
- concentration at 4 h [1]: 566 ng/mL
- concentration at 6 h [1]: 1730 ng/mL
- concentration at 8 h [1]: 900 ng/mL
- Cthrough (through concentration) [1]: 276.94 ng/mL
- Mean PAP ([2]; May 2012, worsening exertional dyspnea on sildenafil 20 mg tid): 47 mmHg
- Mean PAP ([2]; October 2012, after sildenafil increased to 40 mg tid, bosentan 125 mg bid): 40 mmHg
- 6-minute walking test ([2]; October 2012, sildenafil 40 mg tid, bosentan 125 mg bid): 479 m
- NYHA stage change ([2]; after introduction of sildenafil 20 mg tid): from NYHA stage III to NYHA stage II
- Mean PAP ([2]; after sildenafil 20 mg tid was added to bosentan, previously 63 mmHg): 43 mmHg
- Eye fundus examination versus baseline ([2]; during follow-up): no significant changes
- Influence on systemic blood pressure ([2]; measured regularly during the investigation): no significant influence
- Adverse reactions during follow-up ([2]; patient with raised sildenafil levels, headache, flushing, dyspepsia, priapism): did not report any adverse reactions
- tmax ([3]; healthy adults, 20 mg tid, oral): approximately 1 hour
- Cmax ([3]; healthy adults, sildenafil 20 mg tid): about 145 ng/mL
- Increase of AUC ([4]; with ritonavir 500 mg twice daily): 11 fold
- Plasma concentration at which maximal reductions in PAP and PVR were obtained [5]: ~100 ng/mL

SMILES: COc1ccccc1Oc1c(NS(=O)(=O)c2ccc(C(C)(C)C)cc2)nc(-c2ncccn2)nc1OCCO [bosentan]
- concentration at 2 h [1]: 3370 ng/mL
- concentration at 4 h [1]: 1750 ng/mL
- concentration at 6 h [1]: 1310 ng/mL
- concentration at 8 h [1]: 1230 ng/mL
- Cthrough (through concentration) [1]: 1546.53 ng/mL
- Increase of Cmax ([4]; by steady-state sildenafil, healthy volunteers): 42%
- Increase in AUC at steady state [4, 7]: 422%
- Increase in Cmax at steady state [4, 7]: 512%

SMILES: CCCc1nn(C)c2c(=O)[nH]c(-c3cc(S(=O)(=O)N4CCNCC4)ccc3OCC)nc12 [N-desmethylsildenafil]
- Plasma concentrations as % of the parent drug ([1]; during the study, patient on ritonavir-boosted PI): 40-50%
- Plasma concentration, t2 ([1]; t2, 10 a.m., 2 hours after intake of sildenafil and bosentan): 58.33 ng/mL
- Plasma concentration, t4 ([1]; t4, noon, 4 hours after intake of sildenafil and bosentan): 61.85 ng/mL
- Plasma concentration, t6 ([1]; t6, 2 p.m., 6 hours after intake of sildenafil and bosentan): 140.95 ng/mL
- Plasma concentration, t8 ([1]; t8, 4 p.m., 8 hours after intake of sildenafil and bosentan): 121.35 ng/mL
- Plasma levels as % of the parent drug ([3]; metabolite relative to sildenafil): 40-50%
- Potency relative to sildenafil (phosphodiesterase): about half the potency

SMILES: CC(C)c1nc(CN(C)C(=O)N[C@H](C(=O)N[C@@H](Cc2ccccc2)C[C@H](O)[C@H](Cc2ccccc2)NC(=O)OCc2cncs2)C(C)C)cs1 [ritonavir]
- concentration at 2 h [6]: < 50 ng/mL
- concentration at 4 h [6]: < 50 ng/mL
- concentration at 6 h [6]: < 50 ng/mL
- concentration at 8 h [6]: < 50 ng/mL
- Plasma levels in all of the samples ([6]; ritonavir 100 mg bid, bosentan coadministered): undetectable
- Plasma concentration, t0 ([6]; ritonavir 100 mg bid): <50 ng/mL

SMILES: CC(C)CN(C[C@@H](O)[C@H](Cc1ccccc1)NC(=O)O[C@H]1CCOC1)S(=O)(=O)c1ccc(N)cc1 [amprenavir]
- concentration at 2 h [6]: 1680 ng/mL
- concentration at 4 h [6]: 3960 ng/mL
- concentration at 6 h [6]: 2170 ng/mL
- concentration at 8 h [6]: 1890 ng/mL
- Cthrough ([6]; patient on fosamprenavir 700 mg bid, ritonavir 100 mg bid): 1495 ng/mL
- Plasma levels versus therapeutic ranges ([6]; patient, therapeutic ranges from ref 16): within therapeutic ranges
- Plasma concentration, t0 ([6]; ritonavir 100 mg bid): 1495 ng/mL
